Measured values collected from several papers.
Protocols differ between the studies behind these lines.
Target: Tyrosine-protein kinase Lck (LCK, Homo sapiens, UniProt P06239)

The remaining binding of `N#Cc1ccc(Nc2ccc3[nH]c(=O)[nH]c3c2)c(Cl)c1` is reported as 100% (cell-free assay, competition with immobilised ligand; 1 µM).
`c1cncc(-c2cccc(Nc3nccc(NC4CCCCC4)n3)c2)c1` gave a remaining binding of 6.6% (binding, competition with immobilised ligand; 10 µM).
`O=C(NCCCN1CCOCC1)c1ccc(Nc2ncc(Cl)c(-c3ccc(Cl)s3)n2)cc1` has a remaining binding of 100% (binding, competition with immobilised ligand; 1 µM).
`Nc1ncc2c(n1)-c1c([nH]c3ccc(C#CC4CC4)cc13)CCCC2` has a remaining binding of 100% (binding, competition with immobilised ligand; 1 µM).
The remaining binding of `FC(F)(F)Oc1cccc(-c2cnc3ccc(-c4ccncc4)nn23)c1` is reported as 35% (cell-free assay, competition with immobilised ligand; 5 µM).
The remaining binding of `C[C@@H]1CCN(c2nccc(-c3cnn4ncccc34)n2)C1` is reported as 93% (binding; 1 µM).
For `COc1ccc2cc(OCC3(C(=O)O)CN(C(=O)c4ccc(F)cc4)C3)ccc2c1`, the remaining binding was 80% (cell-free assay, competition with immobilised ligand; 1 µM).
`O=C(c1ccc(Nc2nccc(-c3cc4ccccc4s3)n2)cc1)N1CCC(N2CCCC2)CC1` has a remaining binding of 34% (binding, competition with immobilised ligand; 1 µM).
`C[C@@H](c1ccc(-n2cnc3c(N)ncnc32)cc1)N1CCc2nn(C)c(Cc3ccccc3)c2C1=O` gave a remaining binding of 94% (binding, competition with immobilised ligand; 0.1 µM).
With `CCCOc1ccc([C@@H]2[C@@H](C(=O)O)[C@H](c3ccc4c(c3)OCO4)CN2CC(=O)Nc2c(CC)cccc2CC)cc1` the remaining binding was 100% (cell-free assay, competition with immobilised ligand; 1 µM).
`Cc1cnc(Nc2ccc(C(=O)N3CCC(N4CCCC4)CC3)cc2)nc1-c1cc2ccccc2s1` gave a remaining binding of 2.7% (binding, competition with immobilised ligand; 1 µM).
With `CNC(=O)[C@@H]1CC[C@@H](n2c(-c3ccc4cnccc4c3)nc3ccc(C(=O)NCc4cccc(C(N)=O)c4)cc32)C1` the remaining binding was 94% (binding, competition with immobilised ligand; 1 µM).
`CN(CCCC(F)(F)F)c1nccc(-c2cnn3ncccc23)n1` has a remaining binding of 89% (binding; 1 µM).
For `O=C(Nc1c[nH]nc1C(=O)NC1CCNCC1)c1cc(F)cc(F)c1`, the remaining binding was 100% (binding, competition with immobilised ligand; 1 µM).
For `CNCc1ccccc1-c1csc([C@H](C)Nc2nc(C)nc3cc(OC)c(OC)cc23)c1`, the remaining binding was 100% (cell-free assay, competition with immobilised ligand; 1 µM).
With `COc1ccnn2ncc(-c3ccnc(N(C)C)n3)c12` the remaining binding was 94% (binding; 1 µM).
